Results from ChEMBL document CHEMBL4325907, “Diaryl hydroxylamines as pan or dual inhibitors of indoleamine 2,3-dioxygenase-1, indoleamine 2,3-dioxygenase-2 and tryptophan dioxygenase” (Eur J Med Chem, 2019).
Active and inactive are the calls of the source. No cut-off for these calls is given here.

Legend:
[1] = target: T1, Indoleamine 2,3-dioxygenase 2 (Homo sapiens) (UniProt Q6ZQW0); assay: Inhibition of IDO2 (unknown origin) at 100 uM using L-tryptophan as substrate by spectrophotometric method relative to control
T1 sequence (whole entry): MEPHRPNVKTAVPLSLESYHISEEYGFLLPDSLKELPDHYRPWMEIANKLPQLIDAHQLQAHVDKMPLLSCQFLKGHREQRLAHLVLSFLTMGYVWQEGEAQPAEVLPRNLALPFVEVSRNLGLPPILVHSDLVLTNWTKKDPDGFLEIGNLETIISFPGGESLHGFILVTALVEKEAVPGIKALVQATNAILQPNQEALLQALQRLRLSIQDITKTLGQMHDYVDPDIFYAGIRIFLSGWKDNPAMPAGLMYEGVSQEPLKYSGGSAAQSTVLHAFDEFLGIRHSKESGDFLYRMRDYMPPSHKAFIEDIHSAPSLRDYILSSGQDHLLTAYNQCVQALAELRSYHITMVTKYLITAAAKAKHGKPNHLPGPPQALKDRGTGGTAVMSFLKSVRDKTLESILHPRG

[2] = target: T2, Indoleamine 2,3-dioxygenase 2 (Mus musculus, UniProt Q8R0V5); assay: Inhibition of mouse IDO2 expressed in human T-REx cells using L-tryptophan as substrate after 20 hrs; assay type: cell-based
T2 sequence (Q8R0V5 whole entry): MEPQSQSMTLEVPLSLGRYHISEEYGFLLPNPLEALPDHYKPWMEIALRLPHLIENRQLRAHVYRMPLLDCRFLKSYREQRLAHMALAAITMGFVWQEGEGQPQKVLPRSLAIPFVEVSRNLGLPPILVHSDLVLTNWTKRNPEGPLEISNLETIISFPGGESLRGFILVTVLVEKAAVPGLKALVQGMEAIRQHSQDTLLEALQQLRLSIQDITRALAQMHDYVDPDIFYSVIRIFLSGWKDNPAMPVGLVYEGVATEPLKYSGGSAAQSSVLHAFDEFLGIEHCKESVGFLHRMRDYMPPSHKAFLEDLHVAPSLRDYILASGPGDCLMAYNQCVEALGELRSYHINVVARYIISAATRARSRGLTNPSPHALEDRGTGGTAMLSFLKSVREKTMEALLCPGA
Method in brief: (§1)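 HeLa cells (endogenous human IDO1) were induced with 100 ng/mL IFNγ for 24 h at 100 μM Trp. T-REx cells carried tet-regulated human TDO (2 ng/mL doxycycline, 24 h, 100 μM Trp) or mouse IDO2 (doxycycline plus 8 mM 5-aminolevulinic acid, 20 μM hemin, 4 mM Trp, 48 h). After induction, compound serial dilutions were added in medium with final Trp 100 μM (IDO1/TDO) or 2 mM (IDO2) for 20 h at 37 °C. Read-out was TCA fixation, 65 °C hydrolysis, then p-dimethylaminobenzaldehyde colour.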

[3] = target: T3, Tryptophan 2,3-dioxygenase (Homo sapiens, UniProt P48775); assay: Inhibition of TDO (unknown origin) at 100 uM using L-tryptophan as substrate by spectrophotometric method relative to control
Target sequence in this assay (P48775 whole entry, looked up): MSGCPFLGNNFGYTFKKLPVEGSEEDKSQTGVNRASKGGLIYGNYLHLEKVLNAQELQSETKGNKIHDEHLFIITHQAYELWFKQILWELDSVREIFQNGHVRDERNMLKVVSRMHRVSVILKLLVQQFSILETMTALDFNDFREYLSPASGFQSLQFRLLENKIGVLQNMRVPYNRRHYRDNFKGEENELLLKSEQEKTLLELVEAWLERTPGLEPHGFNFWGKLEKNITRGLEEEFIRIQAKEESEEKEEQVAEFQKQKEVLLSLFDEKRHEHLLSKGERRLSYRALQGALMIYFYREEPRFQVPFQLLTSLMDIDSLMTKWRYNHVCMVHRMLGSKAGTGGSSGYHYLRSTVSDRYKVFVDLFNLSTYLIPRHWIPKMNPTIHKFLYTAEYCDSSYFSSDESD

[4] = target: T3, Tryptophan 2,3-dioxygenase; assay: Inhibition of human TDO expressed in human T-REx cells using L-tryptophan as substrate after 20 hrs; assay type: cell-based; method in brief: as §1
Target sequence in this assay (P48775 whole entry): as the sequence (P48775 whole entry, looked up) above

[5] = target: T4, Indoleamine 2,3-dioxygenase 1 (Homo sapiens, UniProt P14902); assay: Inhibition of IDO1 in human HeLa cells using L-tryptophan as substrate after 20 hrs; assay type: cell-based; method in brief: as §1
Target sequence in this assay (P14902 whole entry): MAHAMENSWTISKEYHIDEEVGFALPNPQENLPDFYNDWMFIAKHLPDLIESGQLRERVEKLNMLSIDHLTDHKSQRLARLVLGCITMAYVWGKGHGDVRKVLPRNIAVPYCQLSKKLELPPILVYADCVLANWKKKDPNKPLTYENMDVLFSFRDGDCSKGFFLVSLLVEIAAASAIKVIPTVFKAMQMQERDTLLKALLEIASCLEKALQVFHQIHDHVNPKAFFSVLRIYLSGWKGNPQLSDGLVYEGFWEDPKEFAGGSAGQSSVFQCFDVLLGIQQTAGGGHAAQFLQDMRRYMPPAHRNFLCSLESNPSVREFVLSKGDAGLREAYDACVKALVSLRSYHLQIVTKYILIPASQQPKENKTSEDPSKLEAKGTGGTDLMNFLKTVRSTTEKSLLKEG

[6] = target: T4, Indoleamine 2,3-dioxygenase 1; assay: Inhibition of IDO1 (unknown origin) at 100 uM using L-tryptophan as substrate by spectrophotometric method relative to control
Target sequence in this assay (P14902 whole entry, looked up): as the sequence (P14902 whole entry) above

[7] = Cytotoxicity against human HeLa cells assessed as cell viability up to 100 uM relative to control; assay type: cell-based; conditions: read-out: Activity
[8] = target: T4, Indoleamine 2,3-dioxygenase 1; assay: Inhibition of IDO1 (unknown origin) using L-tryptophan as substrate by spectrophotometric method
Target sequence in this assay (P14902 whole entry): as above

[9] = target: T3, Tryptophan 2,3-dioxygenase; assay: Inhibition of TDO (unknown origin) using L-tryptophan as substrate by spectrophotometric method
Target sequence in this assay (P48775 whole entry): as the sequence (P48775 whole entry, looked up) above

Homo sapiens [10] = species: Homo sapiens; assay: Selectivity ratio of IC50 for inhibition of TDO (unknown origin) to IC50 for inhibition of IDO1 (unknown origin)
Homo sapiens [11] = species: Homo sapiens; assay: Selectivity ratio of IC50 for inhibition of IDO2 (unknown origin) to IC50 for inhibition of IDO1 (unknown origin)
[12] = target: T4, Indoleamine 2,3-dioxygenase 1; assay: Inhibition of IDO1 in human HeLa cells at IC50 using L-tryptophan as substrate after 24 hrs in presence of 100% human serum by LC-MS/MS analysis; assay type: cell-based
Target sequence in this assay (P14902 whole entry, looked up): as the sequence (P14902 whole entry) above

[13] = target: T5, Indoleamine 2,3-dioxygenase 2 (Homo sapiens, UniProt Q6ZQW0); assay: Inhibition of IDO2 (unknown origin) using L-tryptophan as substrate by spectrophotometric method
T5 sequence (Q6ZQW0 whole entry): T1 sequence (whole entry)

Homo sapiens [14] = species: Homo sapiens; assay: Selectivity ratio of IC50 for inhibition of human TDO expressed in human T-REx cells to IC50 for inhibition of IDO1 in human HeLa cells; assay type: cell-based; method in brief: as §1
[15] = Selectivity ratio of IC50 for inhibition of mouse IDO2 expressed in human T-REx cells to IC50 for inhibition of IDO1 in human HeLa cells; assay type: cell-based; method in brief: as §1

Row | IC50 ([5]; hela) [µM] | Compound | inhibition [1] [%] | IC50 [2] [µM] | inhibition [3] [%] | IC50 [4] [µM] | IC50 [5] [µM] | inhibition [6] [%] | viability [7] [%] | IC50 [8] [µM] | IC50 [9] [µM] | Ratio IC50 (Homo sapiens [10]) | Ratio IC50 (Homo sapiens [11]) | inhibition [12] | IC50 [13] [µM] | Ratio IC50 (Homo sapiens [14]) | Ratio IC50 [15]
1 | – | NOC(c1ccccc1)c1ccc(F)cc1F (stereo unspecified) | 46 | 18.9 | 90.3 | 6.37 | 1.21 | > 95 | 60 | 7 | – | – | – | – | – | – | –
2 | – | NS(=O)(=O)NCCNc1nonc1C(=NO)Nc1ccc(F)c(Br)c1 [EPACADOSTAT] | – | 18.9 | – | 25.2 | – | – | ≥ 80 | – | – | – | – | – | – | – | –
3 | 1.73 | NOC(c1ccccc1)c1cccc(C(F)(F)F)c1 (stereo unspecified) | – | 24.7 | > 95 | 13.6 | – | 18 | ≥ 80 | – | 12 | – | – | – | – | – | –
4 | – | NOC(c1ccccc1)c1ccc(Cl)cc1 (stereo unspecified) | 74.3 | 27.8 | > 95 | 23.7 | 7.15 | > 95 | ≥ 80 | 5 | 5 | – | – | – | – | – | –
5 | – | NOC(CCCC(=O)Nc1ccccc1)c1cccc(Cl)c1 (stereo unspecified) | 84.3 | 36.1 | 75.5 | 123 | 1.43 | > 95 | ≥ 80 | 3 | – | > 20 | > 20 | – | – | – | –
6 | – | NOC(c1ccccc1)C1CCCCC1 (stereo unspecified) | 88.6 | 40.2 | 43.6 | 2770 | 21 | 76 | ≥ 80 | – | – | – | – | – | – | – | –
7 | – | NOC(c1ccccc1)c1cc(C(F)(F)F)ccc1F (stereo unspecified) | 73.8 | 8.94 | 73.4 | 9.02 | 1.09 | > 95 | ≥ 80 | 8 | – | – | – | – | – | – | –
8 | – | NOC(CCc1cccc(Cl)c1)c1ccccc1 (stereo unspecified) | 78.1 | 20.5 | 93.1 | 58.7 | 6.74 | > 95 | ≥ 80 | 7 | – | – | – | – | – | – | –
9 | – | NOC(c1ccccc1)c1ccc(Cl)cc1Cl (stereo unspecified) | 73 | 7.68 | > 95 | 4.82 | 1.99 | > 95 | ≥ 80 | 4 | 6 | – | – | inactive | – | – | –
10 | – | NOC(c1ccccc1)c1ccccc1Cl (stereo unspecified) | > 95 | 10.7 | 89.8 | 21.8 | 2.48 | > 95 | ≥ 80 | 18 | – | – | – | – | 25 | 5 to 10 | 5 to 10
11 | – | NOC(c1ccccc1)c1cc(F)cc(F)c1 (stereo unspecified) | 83 | 8.75 | 92.6 | 3.48 | 0.357 | > 95 | ≥ 80 | 4 | – | – | – | – | – | – | –
12 | – | NOC(c1ccccc1)c1cc(Cl)cc(Cl)c1 (stereo unspecified) | 69.8 | 8.66 | 83.4 | 5.7 | 0.87 | > 95 | ≥ 80 | 2 | – | – | – | Active | – | – | –
13 | – | NOC(c1ccccc1)c1cccc(Br)c1 (stereo unspecified) | 77.6 | 11.8 | 92.6 | 7.15 | 0.59 | > 95 | 60 | 1 | – | – | – | – | – | – | –
